Activity calls are given as the source filed them. The rule behind the calls is not given here.
Assays:
Mus musculus [1] = assay: (§1) Hepatotoxicity in Balb/c mouse infected with Trypanosoma cruzi MHOM/Pe/2011/Arequipa DTU 5 trypamastigotes assessed as change in ratio of serum ALT to GPT level at 20 mg/kg, po once daily for 5 consecutive days starting from day 75 post infection measured on day 127 post infection by biochemical analysis relative to control; type: toxicity, organism-based; conditions: in vivo
Summary of the method: (§2)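 Serum clinical chemistry in Arequipa-infected female BALB/c mice. Oral 20 mg·kg-1 per day for 5 days, started day 10 or day 75 pi. Samples taken at day 16 pi or day 81 pi, and on necropsy day. Markers: CK-MB and LDH (U/L), AST, ALT and alkaline phosphatase (U/L), total bilirubin. Results scored relative to infected untreated controls; uninfected reference n = 15.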

Mus musculus [2] = assay: as §1, with “increase” for “change”, “AST” for “ALT”, “GOT” for “GPT”; type: toxicity, organism-based; conditions: in vivo
Mus musculus [3] = assay: Toxicity in Balb/c mouse assessed as reduction in body mass at 20 mg/kg, po once daily for 5 consecutive days starting from day 10 post infection relative to control; type: organism-based; design: scale not given: the % may be the effect or the level left; conditions: in vivo
Trypanosoma cruzi [4] = assay: (§3) Antitrypanosomal activity against Trypanosoma cruzi MHOM/Pe/2011/Arequipa DTU 5 trypamastigotes infected in Balb/c mouse assessed as reduction in parasitaemia reactivation at 20 mg/kg, po pretreated once daily for 5 consecutive days starting from day 75 post infection followed by cyclophosphamide-induced immunosuppression on day 100 post infection every 4 days for a maximum of 3 doses measured up to 1 week post immunosuppression by Neubauer chamber method; type: functional; design: scale not given: the % may be the effect or the level left
Summary of the method: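 Female BALB/c mice (8-10 weeks, 20-25 g), groups of six, infected i.p. with 5 x 10^5 bloodstream trypomastigotes in 0.2 mL PBS; oral dosing 20 mg·kg-1 per day for 5 days in 5% DMSO/0.5% HPMC vehicle. After day 100 pi, cyclophosphamide 200 mg·kg-1 i.p. every 4 days, up to three doses. Within 1 week after the last dose, fresh-blood bloodstream trypomastigotes counted in a Neubauer chamber. Reactivation expressed relative to untreated infected controls.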

Trypanosoma cruzi [5] = assay: Antitrypanosomal activity against Trypanosoma cruzi MHOM/Pe/2011/Arequipa DTU 5 trypamastigotes infected in Balb/c mouse assessed as reduction in parasitaemia level at 20 mg/kg, po once daily for 5 consecutive days starting from day 10 post infection measured on day 23 post infection by Neubauer chamber method relative to control; type: functional; design: scale not given: the % may be the effect or the level left
Summary of the method: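 Six female BALB/c mice per group, infected i.p. with 5 x 10^5 Arequipa bloodstream trypomastigotes in PBS. Oral dosing once daily for 5 days from day 10 pi, 20 mg·kg-1 per day in aqueous 5 % DMSO/0.5 % HPMC, vehicle to controls. Blood trypomastigotes counted in a Neubauer chamber (parasites·mL-1); means ± SD.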

Trypanosoma cruzi [6] = assay: as §3, with “reactivation in spleen tissue” for “reactivation”, “day 10” for “day 75”, “measured on day 127” for “measured up to 1 week”, “post infection” for “post immunosuppression”, “by PCR” for “by Neubauer chamber”; type: functional; design: scale not given: the % may be the effect or the level left
Mus musculus [7] = assay: as §1, with “increase” for “change”, “alkaline phosphatase” for “ratio of serum ALT to GPT”, “10” for “75”, “16” for “127”; type: toxicity, organism-based; conditions: in vivo
Mus musculus [8] = assay: as §1, with “increase” for “change”, “total bilirubin” for “ratio of serum ALT to GPT”; type: toxicity, organism-based; conditions: in vivo
Trypanosoma cruzi [9] = assay: Antitrypanosomal activity against Trypanosoma cruzi MHOM/Pe/2011/Arequipa DTU 5 trypamastigotes infected in Balb/c mouse assessed as reduction in Ig-G level in serum at 20 mg/kg, po once daily for 5 consecutive days starting from day 10 post infection measured on day 16 post infection by ELISA; type: functional, organism-based
Summary of the method: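 Female BALB/c mice (8-10 weeks, 20-25 g), six per group, infected i.p. with 5 x 10^5 Arequipa bloodstream trypomastigotes. Compound was given orally once daily for 5 days from day 10 or day 75 pi, at 20 mg·kg-1 per day in 5 % DMSO/0.5 % HPMC. Anti-T. cruzi IgG in serum was measured by ELISA with Fe-SOD antigen, read as OD 490 nm.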

Trypanosoma cruzi [10] = assay: as §3, with “reactivation in esophagus tissue” for “reactivation”, “day 10” for “day 75”, “measured on day 127” for “measured up to 1 week”, “post infection” for “post immunosuppression”, “by PCR” for “by Neubauer chamber”; type: functional; design: scale not given: the % may be the effect or the level left
Summary of the method: (§4)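 Necropsy on day 127 pi after oral treatment and cyclophosphamide immunosuppression. Tissue DNA was amplified by PCR targeting the ~300 bp T. cruzi SOD gene, 200 nM each primer, 30 cycles with 55.5 °C annealing. Products run on 2 % agarose; positive organs counted out of six mice.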

Mus musculus [11] = assay: as §1, with “Cardiotoxicity” for “Hepatotoxicity”, “creatine kinase in muscle” for “serum ALT”, “brain” for “GPT level”; type: toxicity, organism-based; conditions: in vivo; summary of the method: as §2
Trypanosoma cruzi [12] = assay: as §3, with “reactivation in adipose tissue” for “reactivation”, “measured on day 127” for “measured up to 1 week”, “post infection” for “post immunosuppression”, “by PCR” for “by Neubauer chamber”; type: functional; design: scale not given: the % may be the effect or the level left; conditions: pooled result: one value given for 9 cell lines, strains, targets or settings; summary of the method: as §4
Mus musculus [13] = assay: Toxicity in Balb/c mouse assessed as death at 20 mg/kg, po once daily for 5 consecutive days starting from day 10 post infection; type: organism-based; conditions: in vivo
Summary of the method: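 Female BALB/c mice (8-10 weeks, 20-25 g), groups of six, infected i.p. with 5 x 10^5 Arequipa bloodstream trypomastigotes. Dosing was oral, 20 mg·kg-1 per day for 5 days, given as a 2 mg·mL-1 suspension in 5% DMSO/0.5% hydroxypropyl methylcellulose. Treatment started day 10 pi (acute phase) or day 75 pi (chronic phase). Deaths and body-mass loss were monitored during and after treatment.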

Mus musculus [14] = assay: as §1, with “Nephrotoxicity” for “Hepatotoxicity”, “decrease” for “change”, “urea level in” for “ratio of”, “serum” for “serum ALT to GPT level”, “10” for “75”, “16” for “127”; type: toxicity, organism-based; design: scale not given: the % may be the effect or the level left; conditions: in vivo
Mus musculus [15] = assay: (§5) Nephrotoxicity in Balb/c mouse infected with Trypanosoma cruzi MHOM/Pe/2011/Arequipa DTU 5 trypamastigotes assessed as increase in uric acid level in serum at 100 mg/kg, po once daily for 5 consecutive days starting from day 10 post infection measured on day 127 post infection by biochemical analysis relative to control; type: toxicity, organism-based; conditions: in vivo
Trypanosoma cruzi [16] = assay: Antitrypanosomal activity against Trypanosoma cruzi MHOM/Pe/2011/Arequipa DTU 5 epimastigotes assessed as effect on parasite glycerol pathway by measuring increase in glycerol excretion at IC25 after 72 hrs by 1H NMR method; type: functional, organism-based
Summary of the method: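 Arequipa epimastigotes exposed at IC25 for 72 h alongside an untreated control. Excreted catabolites were analysed by 1H NMR, and each peak is reported as % variation versus the control. Three separate determinations.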

Trypanosoma cruzi [17] = assay: as §3, with “reactivation in esophagus tissue” for “reactivation”, “at 100” for “at 20”, “measured on day 127” for “measured up to 1 week”, “post infection” for “post immunosuppression”, “by PCR” for “by Neubauer chamber”; type: functional; design: scale not given: the % may be the effect or the level left; summary of the method: as §4
Mus musculus [18] = assay: as §5, with “as change” for “as increase”, “in urea” for “in uric acid”, “day 75” for “day 10”; type: toxicity, organism-based; conditions: in vivo
Trypanosoma cruzi [19] = assay: as §3, with “as” for “as reduction in”, “at 100” for “at 20”; type: functional
Mus musculus [20] = assay: as §5, with “Cardiotoxicity” for “Nephrotoxicity”, “decrease” for “increase in uric acid level”, “serum LDH level” for “serum”, “[…],” for “100 mg/kg,”, “16” for “127”; type: toxicity, organism-based; design: scale not given: the % may be the effect or the level left; conditions: in vivo; summary of the method: as §2

O=C(Cn1ccnc1[N+](=O)[O-])NCc1ccccc1 [BENZNIDAZOLE]
Activity (Mus musculus [1]): < 10%
Activity (Mus musculus [2]): <= 10%
Activity (Mus musculus [3]): > 10%
Activity (Trypanosoma cruzi [4]): 51%
Activity (Trypanosoma cruzi [5]): 70%
Activity (Trypanosoma cruzi [6]): 33%
Activity (Mus musculus [7]): <= 20%
Activity (Mus musculus [8]): <= 20%
Activity (Trypanosoma cruzi [9]): Active
Activity (Trypanosoma cruzi [10]): 33%
Activity (Mus musculus [11]): < 10%
Activity (Trypanosoma cruzi [12]): 55%
Activity (Mus musculus [13]): Non-Toxic
Activity (Mus musculus [14]): <= 30%

COc1ccc(C(=O)CCN2CCN(c3ccc(F)cc3)CC2)cc1
Activity (Mus musculus [15]): <= 10%
Activity (Trypanosoma cruzi [16]): Active

COc1ccc(C(=O)CCN2CCN(c3ccc(Cl)cc3)CC2)cc1
Activity (Trypanosoma cruzi [17]): 78%
Activity (Mus musculus [18]): < 10%
Activity (Trypanosoma cruzi [19]): 20%
Activity (Mus musculus [20]): <= 20%

— ChEMBL document CHEMBL4118256, “Second Generation of Mannich Base-Type Derivatives with in Vivo Activity against Trypanosoma cruzi” (J Med Chem, 2018)
